# Assay: Inhibition of HDAC1/2/3/8 in human U-937 cells assessed as increase in H3K9/14 acetylation at 10 uM measured after 12 to 24 hrs by Western blot analysis
# Assay type: cell-based
# Settings: u-937, 10 µM, time 12-24 hrs; call rule not given here
# How it was run: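 HCT-116 or U937 cells treated at 10 µM for 12 and 24 h. […] Western blot used 40 µg total protein or 5 µg acid-extracted histone. Blots probed for cleaved PARP, acetylated tubulin, H3K9/14ac and Hsp90(AcLys294), normalized to GAPDH or H4. Compared with control cells by one-way ANOVA and Dunnett's test.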
compound,measurement,value
CCN(CC)Cc1ccc(Cn2c(=O)c(OCc3ccc(C(=O)NO)cc3)c(-c3cccnc3)c3ccccc32)cc1,inhibition (INH),Active
